Experiments:
Conditions in all cases: stereoisomer not certain
[1] = biological target: T1, OR2A1 (Homo sapiens) (UniProt Q8NGT9)
T1 sequence (whole entry): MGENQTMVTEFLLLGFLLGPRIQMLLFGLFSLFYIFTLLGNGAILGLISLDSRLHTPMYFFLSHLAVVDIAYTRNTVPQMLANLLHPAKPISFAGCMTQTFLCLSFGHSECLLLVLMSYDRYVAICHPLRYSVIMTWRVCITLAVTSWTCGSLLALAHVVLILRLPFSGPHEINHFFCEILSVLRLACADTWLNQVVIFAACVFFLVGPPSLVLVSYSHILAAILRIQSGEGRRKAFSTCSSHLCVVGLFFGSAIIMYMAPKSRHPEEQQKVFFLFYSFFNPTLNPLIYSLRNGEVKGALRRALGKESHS
In short: (§1)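 Each entry records the cell line, G-protein, co-transfected protein and tags used. Methods varied with the source, often transient luciferase assays in mammalian cell lines. A receptor–molecule pair is called responsive (active) if the original authors judged its signal statistically different from baseline and non-responsive (inactive) otherwise.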

[2] = biological target: T2, OR2A7 (Homo sapiens) (UniProt Q96R45)
T2 sequence (whole entry): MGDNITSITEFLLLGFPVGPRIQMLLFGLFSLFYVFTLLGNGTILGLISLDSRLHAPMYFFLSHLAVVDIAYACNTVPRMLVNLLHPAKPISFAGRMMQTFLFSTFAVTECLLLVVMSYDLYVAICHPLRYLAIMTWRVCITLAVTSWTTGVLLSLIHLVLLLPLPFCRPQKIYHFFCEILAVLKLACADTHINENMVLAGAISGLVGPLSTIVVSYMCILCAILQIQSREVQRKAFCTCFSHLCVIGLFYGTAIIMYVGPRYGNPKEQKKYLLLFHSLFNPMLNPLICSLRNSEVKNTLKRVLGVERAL
In short: as §1

[3] = biological target: OR2A12 (Homo sapiens) (UniProt Q8NGT7)
In short: as §1

[4] = biological target: OR2A14 (Homo sapiens) (UniProt Q96R47)
In short: as §1

[5] = biological target: OR2A2 (Homo sapiens) (UniProt Q6IF42)
In short: as §1

[6] = biological target: OR2A25 (Homo sapiens) (UniProt A4D2G3)
In short: as §1

[7] = biological target: OR2A4 (Homo sapiens) (UniProt O95047)
In short: as §1

[8] = biological target: OR2A5 (Homo sapiens) (UniProt Q96R48)
In short: as §1

[9] = biological target: OR2AE1 (Homo sapiens) (UniProt Q8NHA4)
In short: as §1

[10] = biological target: OR2AG1 (Homo sapiens) (UniProt Q9H205)
In short: as §1

[11] = biological target: OR2AG2 (Homo sapiens) (UniProt A6NM03)
In short: as §1

[12] = biological target: OR2AJ1 (Homo sapiens) (UniProt Q8NGZ0)
In short: as §1

[13] = biological target: OR2AK2 (Homo sapiens) (UniProt Q8NG84)
In short: as §1

[14] = biological target: OR2AP1 (Homo sapiens) (UniProt Q8NGE2)
In short: as §1

[15] = biological target: OR2AT4 (Homo sapiens) (UniProt A6NND4)
In short: as §1

[16] = system: OR2A1 S168C
In short: as §1

[17] = system: OR2A1 T73A R74C S168C
In short: as §1

[18] = system: OR2A2
In short: as §1

[19] = system: OR2A5 I126V A202S A255T
In short: as §1

[20] = system: OR2A7
In short: as §1

Measured: odorant receptor agonist call

Sequence of OR2A2 (Homo sapiens) (Q6IF42 whole entry): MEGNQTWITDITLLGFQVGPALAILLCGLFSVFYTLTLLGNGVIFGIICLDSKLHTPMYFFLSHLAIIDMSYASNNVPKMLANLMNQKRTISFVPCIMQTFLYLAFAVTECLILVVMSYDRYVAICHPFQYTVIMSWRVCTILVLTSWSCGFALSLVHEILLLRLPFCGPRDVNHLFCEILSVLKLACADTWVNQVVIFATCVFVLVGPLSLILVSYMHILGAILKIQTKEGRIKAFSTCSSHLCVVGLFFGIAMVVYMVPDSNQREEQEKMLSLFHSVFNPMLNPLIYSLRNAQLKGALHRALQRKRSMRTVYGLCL
Sequence of OR2A25 (Homo sapiens) (A4D2G3 whole entry): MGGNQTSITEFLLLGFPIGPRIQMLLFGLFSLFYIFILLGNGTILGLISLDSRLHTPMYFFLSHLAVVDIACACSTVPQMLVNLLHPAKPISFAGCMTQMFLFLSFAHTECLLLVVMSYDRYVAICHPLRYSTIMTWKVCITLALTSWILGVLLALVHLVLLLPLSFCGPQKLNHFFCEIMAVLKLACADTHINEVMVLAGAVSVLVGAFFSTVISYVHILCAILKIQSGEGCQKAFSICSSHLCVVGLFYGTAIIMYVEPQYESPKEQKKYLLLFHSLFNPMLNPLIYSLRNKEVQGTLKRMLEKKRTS
Sequence of OR2AT4 (Homo sapiens) (A6NND4 whole entry): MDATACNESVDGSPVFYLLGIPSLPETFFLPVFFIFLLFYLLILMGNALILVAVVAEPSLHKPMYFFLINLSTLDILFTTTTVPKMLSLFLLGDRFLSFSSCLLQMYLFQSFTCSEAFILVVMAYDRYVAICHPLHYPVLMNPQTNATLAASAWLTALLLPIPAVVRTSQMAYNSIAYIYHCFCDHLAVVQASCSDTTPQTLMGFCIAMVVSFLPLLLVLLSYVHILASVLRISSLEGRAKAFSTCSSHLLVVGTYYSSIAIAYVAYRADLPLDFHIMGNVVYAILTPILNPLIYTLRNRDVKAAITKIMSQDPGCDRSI
Sequence of OR2A14 (Homo sapiens) (Q96R47 whole entry): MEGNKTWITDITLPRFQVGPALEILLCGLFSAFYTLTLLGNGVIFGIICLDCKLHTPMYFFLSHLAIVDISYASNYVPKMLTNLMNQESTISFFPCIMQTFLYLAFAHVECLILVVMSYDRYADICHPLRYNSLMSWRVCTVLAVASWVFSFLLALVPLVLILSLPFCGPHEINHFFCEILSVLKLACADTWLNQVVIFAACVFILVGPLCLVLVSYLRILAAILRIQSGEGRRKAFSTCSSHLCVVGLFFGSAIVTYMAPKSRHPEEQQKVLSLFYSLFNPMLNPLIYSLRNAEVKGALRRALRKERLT
Sequence of OR2AP1 (Homo sapiens) (Q8NGE2 whole entry): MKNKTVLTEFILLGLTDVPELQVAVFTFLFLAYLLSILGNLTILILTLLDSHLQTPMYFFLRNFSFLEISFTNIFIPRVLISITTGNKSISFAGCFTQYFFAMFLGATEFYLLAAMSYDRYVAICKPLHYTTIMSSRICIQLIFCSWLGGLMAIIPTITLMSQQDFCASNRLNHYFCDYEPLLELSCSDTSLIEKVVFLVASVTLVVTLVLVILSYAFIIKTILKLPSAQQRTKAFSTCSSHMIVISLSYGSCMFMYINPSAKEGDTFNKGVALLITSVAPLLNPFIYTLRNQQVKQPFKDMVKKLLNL
Sequence of OR2AK2 (Homo sapiens) (Q8NG84 whole entry): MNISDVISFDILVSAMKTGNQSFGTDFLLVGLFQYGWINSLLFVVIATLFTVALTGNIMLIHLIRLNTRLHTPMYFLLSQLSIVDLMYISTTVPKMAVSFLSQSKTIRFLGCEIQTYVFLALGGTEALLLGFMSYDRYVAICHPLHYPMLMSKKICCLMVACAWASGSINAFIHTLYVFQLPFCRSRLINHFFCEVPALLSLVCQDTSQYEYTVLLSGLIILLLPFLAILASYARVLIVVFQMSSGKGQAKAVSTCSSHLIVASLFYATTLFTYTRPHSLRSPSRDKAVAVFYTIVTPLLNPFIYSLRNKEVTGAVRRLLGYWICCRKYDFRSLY
Sequence of OR2A12 (Homo sapiens) (Q8NGT7 whole entry): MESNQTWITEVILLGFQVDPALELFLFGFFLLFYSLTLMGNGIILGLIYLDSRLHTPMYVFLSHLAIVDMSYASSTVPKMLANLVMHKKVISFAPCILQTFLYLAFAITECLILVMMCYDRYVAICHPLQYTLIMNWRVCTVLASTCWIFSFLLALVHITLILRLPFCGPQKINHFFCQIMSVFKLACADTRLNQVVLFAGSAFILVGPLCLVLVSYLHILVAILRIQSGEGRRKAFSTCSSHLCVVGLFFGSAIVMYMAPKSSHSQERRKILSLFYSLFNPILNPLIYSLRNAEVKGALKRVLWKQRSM
Sequence of OR2A5 (Homo sapiens) (Q96R48 whole entry): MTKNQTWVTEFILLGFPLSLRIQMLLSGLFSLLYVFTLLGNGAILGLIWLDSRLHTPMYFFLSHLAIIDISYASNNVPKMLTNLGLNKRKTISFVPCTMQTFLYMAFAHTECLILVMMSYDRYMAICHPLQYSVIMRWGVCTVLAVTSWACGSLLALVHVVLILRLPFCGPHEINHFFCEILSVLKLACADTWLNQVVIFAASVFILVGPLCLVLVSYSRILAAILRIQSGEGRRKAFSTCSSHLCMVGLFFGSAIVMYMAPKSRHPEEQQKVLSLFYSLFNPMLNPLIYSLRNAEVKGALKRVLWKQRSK
Sequence of OR2AG1 (Homo sapiens) (Q9H205 whole entry): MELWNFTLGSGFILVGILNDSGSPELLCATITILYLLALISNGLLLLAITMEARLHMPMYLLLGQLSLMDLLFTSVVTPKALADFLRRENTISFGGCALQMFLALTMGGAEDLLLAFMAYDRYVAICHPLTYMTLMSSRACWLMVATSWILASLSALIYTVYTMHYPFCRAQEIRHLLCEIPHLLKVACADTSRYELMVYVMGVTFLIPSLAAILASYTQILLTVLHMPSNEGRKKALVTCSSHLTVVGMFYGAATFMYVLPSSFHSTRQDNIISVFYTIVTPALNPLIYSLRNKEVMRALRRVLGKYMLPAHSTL
Sequence of OR2AG2 (Homo sapiens) (A6NM03 whole entry): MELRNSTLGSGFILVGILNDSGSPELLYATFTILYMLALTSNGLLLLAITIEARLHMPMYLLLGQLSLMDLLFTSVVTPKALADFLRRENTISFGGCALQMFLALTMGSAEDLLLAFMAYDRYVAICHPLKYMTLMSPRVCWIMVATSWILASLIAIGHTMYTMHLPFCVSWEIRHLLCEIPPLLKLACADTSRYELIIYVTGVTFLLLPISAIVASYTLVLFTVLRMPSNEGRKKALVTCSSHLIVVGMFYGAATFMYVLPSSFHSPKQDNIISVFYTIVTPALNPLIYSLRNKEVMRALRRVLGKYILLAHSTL
Sequence of OR2A4 (Homo sapiens) (O95047 whole entry): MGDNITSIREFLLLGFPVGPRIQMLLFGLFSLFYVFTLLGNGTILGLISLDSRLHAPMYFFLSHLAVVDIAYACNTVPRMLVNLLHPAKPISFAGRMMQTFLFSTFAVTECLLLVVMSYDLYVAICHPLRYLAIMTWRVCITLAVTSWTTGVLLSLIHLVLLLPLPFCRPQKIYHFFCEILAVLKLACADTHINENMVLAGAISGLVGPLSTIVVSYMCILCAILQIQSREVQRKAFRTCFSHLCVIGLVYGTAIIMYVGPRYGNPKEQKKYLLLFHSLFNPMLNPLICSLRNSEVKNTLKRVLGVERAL
Sequence of OR2AE1 (Homo sapiens) (Q8NHA4 whole entry): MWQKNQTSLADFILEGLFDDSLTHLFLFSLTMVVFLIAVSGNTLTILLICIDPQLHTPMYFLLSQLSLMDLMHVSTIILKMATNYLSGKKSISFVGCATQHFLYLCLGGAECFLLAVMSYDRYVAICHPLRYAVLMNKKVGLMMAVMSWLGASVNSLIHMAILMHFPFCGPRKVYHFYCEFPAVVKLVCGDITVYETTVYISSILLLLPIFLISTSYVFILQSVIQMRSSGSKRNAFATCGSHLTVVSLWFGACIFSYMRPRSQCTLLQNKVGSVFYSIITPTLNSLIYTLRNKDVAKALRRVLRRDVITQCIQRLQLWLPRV
Sequence of OR2A2 (as listed by the source): as the sequence (Q6IF42 whole entry) above, with F280L counted along it
Sequence of OR2A7 (as listed by the source): as the sequence (O95047 whole entry) above, with R238C, V250F counted along it
Sequence of OR2AJ1 (Homo sapiens) (Q8NGZ0 whole entry): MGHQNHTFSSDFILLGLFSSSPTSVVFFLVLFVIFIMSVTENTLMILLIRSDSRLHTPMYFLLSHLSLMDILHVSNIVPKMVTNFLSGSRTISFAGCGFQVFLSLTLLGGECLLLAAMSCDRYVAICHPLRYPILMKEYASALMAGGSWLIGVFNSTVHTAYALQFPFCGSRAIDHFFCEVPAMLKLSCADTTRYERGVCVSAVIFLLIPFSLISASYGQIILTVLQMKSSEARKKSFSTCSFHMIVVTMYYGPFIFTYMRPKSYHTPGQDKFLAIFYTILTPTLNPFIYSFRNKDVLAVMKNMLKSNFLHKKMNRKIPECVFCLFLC
Sequence of OR2A1 S168C (as listed by the source, stated change not applied): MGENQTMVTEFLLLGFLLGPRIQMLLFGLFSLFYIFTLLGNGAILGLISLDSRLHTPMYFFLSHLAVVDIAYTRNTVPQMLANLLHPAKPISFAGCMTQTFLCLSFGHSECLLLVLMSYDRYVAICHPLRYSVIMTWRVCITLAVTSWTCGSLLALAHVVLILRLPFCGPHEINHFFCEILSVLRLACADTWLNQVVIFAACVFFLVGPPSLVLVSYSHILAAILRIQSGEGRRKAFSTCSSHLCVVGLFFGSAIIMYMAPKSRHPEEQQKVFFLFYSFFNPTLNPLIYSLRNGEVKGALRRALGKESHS

COc1ccc(C=O)cc1
inactive: [1] | [2]

Cc1cccc(C)c1
inactive: [1] | [2]

Cc1c([N+](=O)[O-])c(C)c([N+](=O)[O-])c(C(C)(C)C)c1[N+](=O)[O-]
inactive: [1] | [3] | [4] | [5] | [6] | [7] | [8] | [2] | [9] | [10] | [11] | [12] | [13] | [14] | [15]

C=CCOC(=O)Cc1ccccc1
inactive: [1] | [16] | [17] | [3] | [4] | [5] | [6] | [18] | [7] | [8] | [19] | [2] | [20] | [9] | [10] | [11] | [13] | [14] | [15]
